TNAP inh noacc – human TNAP enzyme inhibitors, primary screen, biochemical, luminescent, no phosphate acceptor, uHTS. AID 1012, 2008. purified TNAP, CDP-star luminescence, 30 min. 200,000 compounds, 0.26% hits. inhibition, % at 20 µM. Alkaline phosphatase, tissue-nonspecific isozyme (Homo sapiens), P05186;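 active means tissue-nonspecific alkaline phosphatase inhibition above about 50% at 20 µM in the single-dose screen, limit read from the data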
TNAP inh hiacc – human TNAP enzyme inhibitors, primary screen, biochemical, luminescent, high phosphate acceptor level, uHTS | Alkaline phosphatase, tissue-nonspecific isozyme (Homo sapiens), P05186 | purified TNAP, CDP-star luminescence, 1 M DEA | inhibition, % at 20 µM | 200,000 compounds, 0.03% hits;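 active means over 50% inhibition of tissue-nonspecific alkaline phosphatase at 20 µM in the single-dose screen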
PMI act satM6P – human PMI activators, high substrate, primary screen, biochemical, fluorescence intensity, near-saturating mannose 6-phosphate | 190,000 compounds, 0.34% hits | Mannose-6-phosphate isomerase (Homo sapiens), P34949 | coupled PMI enzyme assay, resazurin fluorescence, 20 min; stronger effect = higher value; 1 = untreated enzyme, 0 = substrate-free blank | activation factor at 20 µM;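 active means activation factor of 2 or more at 20 µM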
Target sequence (P34949 whole entry, looked up): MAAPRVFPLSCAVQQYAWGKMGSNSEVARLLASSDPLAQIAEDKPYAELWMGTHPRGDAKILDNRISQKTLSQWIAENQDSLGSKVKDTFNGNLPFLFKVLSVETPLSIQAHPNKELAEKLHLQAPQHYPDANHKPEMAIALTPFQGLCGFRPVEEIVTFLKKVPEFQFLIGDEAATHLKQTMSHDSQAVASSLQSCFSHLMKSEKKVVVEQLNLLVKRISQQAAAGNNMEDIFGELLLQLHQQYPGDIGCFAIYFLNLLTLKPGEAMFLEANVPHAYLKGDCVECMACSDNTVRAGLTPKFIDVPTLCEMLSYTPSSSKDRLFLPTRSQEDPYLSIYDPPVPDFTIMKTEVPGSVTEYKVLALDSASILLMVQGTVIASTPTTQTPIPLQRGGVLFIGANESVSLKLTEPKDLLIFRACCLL
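Test system: human phosphomannose isomerase with PGI, G6PDH, diaphorase coupling enzymes / Doses: 20 µM compound, 1% DMSO / Times: enzyme reaction with compound 20 min at room temperature / Measured by: Diaphorase-driven resazurin-to-resorufin fluorescence, excitation 544, emission 590 nm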
PMI activator – activators of human PMI, primary screen, biochemical, fluorescence intensity, near-Km mannose 6-phosphate; Mannose-6-phosphate isomerase (Homo sapiens), P34949; purified human PMI, coupled resazurin fluorescence, 20 min; stronger effect = higher value; 1 = vehicle control, 0 substrate-free wells; activation factor at 20 µM; 190,000 compounds, 0.005% hits;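 active means activation factor of 2 or more at 20 µM, relative to plate controls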
TNAP act hiacc – TNAP activators at high phosphate acceptor level, primary screen, biochemical, luminescence, uHTS | Alkaline phosphatase, tissue-nonspecific isozyme (Homo sapiens), P05186 | purified TNAP, CDP-star luminescence, 1 M DEA, 30 min; stronger effect = higher value; 0 = EDTA background, 1 = DMSO-only activity | activation factor at 20 µM | 200,000 tested, under 10 active | AID 1136, 2008;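 active means activation factor at least 2 at 20 µM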
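Test system – human TNAP · Doses – 20 µM single point · Incubation – 30 min, room temperature · Signal – luminescent substrate turnover signal · Read-out basis – activation factor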
Each line names hits and unclear results; the compound was inactive in the other large screens. The list is not random: actives were taken first. Their share in the collection is about 0.64%.

CCCOc1ccc2cc(-c3ccccn3)c(=O)oc2c1	none
COc1ccc(C(=O)N/N=C/c2c(CO)cnc(C)c2O)cc1	none
CC/C(=C/c1sc2ccccc2[n+]1CC)SC	PMI act satM6P 2
COc1ccc(-c2[nH]ncc2CN(CCO)Cc2cccs2)c(F)c1	TNAP inh noacc 69
COc1ccc(-c2nc(SC)n(S(=O)(=O)c3ccccc3)n2)cc1	none
Cc1ccc(C)c(S(=O)(=O)N=Nc2c(O)[nH]c3ccccc23)c1	PMI act satM6P 2.1
O=C(O)c1cccc2c1C(=O)c1ccccc1C2=O	PMI act satM6P 2.5
CC1CCC2(CC1)SCC(=O)N2c1ccccc1 (stereo not drawn)	none
O=[N+]([O-])c1cccc(N/N=C/c2cc([N+](=O)[O-])ccc2O)c1	none
CSc1ccc(C(=O)C2CCCN(C(=O)c3cc4cc(F)ccc4[nH]3)C2)cc1 (stereo not drawn)	none
Cc1cc(C)cc(C(=O)N2CC(=O)Nc3ccccc32)c1	none
CC(=O)c1ccc2noc(-c3ccc(F)cc3)c2c1	PMI act satM6P 2.1
CCOC(=O)Cn1cnc2c(cnn2-c2ccc(Cl)cc2)c1=O	none
CC/C(=N/Nc1ccc(Cl)cc1)c1cnnc(SC)n1	PMI act satM6P 2.5
COc1ccc(C(=O)NNc2ccccc2)cc1OC	PMI act satM6P 2.2
O=C(CSc1n[nH]c(-c2ccccc2)n1)c1ccccc1	TNAP inh noacc 56
COC(=O)c1ccc(CSc2n[nH]c(C)n2)o1	none
CCOC(=O)/C(=N/Nc1ccccc1)N1CCCc2ccccc21	PMI act satM6P 2.4
CCN(CC)CCNC(=O)c1ccc(Cl)c(S(=O)(=O)N2CCCCCC2)c1	none
CC(C)(C)c1nc[nH]c(=O)c1Br	none
O=C(N/N=C/c1ccccc1)c1cc(-c2ccc3c(c2)OCO3)n[nH]1	TNAP inh noacc 66
CCCCc1c(C)nc2ccc(Br)cc2c1SC(N)N	PMI act satM6P 2.2
N#CC1=C(N)Oc2n[nH]c(-c3cccs3)c2C1C1CCCCC1 (stereo not drawn)	none
COc1cc(C=C2C(=O)c3ccccc3C2=O)cc(OC)c1OC	none
O=C(CS(=O)(=O)c1cn(Cc2cccc(F)c2)c2ccccc12)N1CCOCC1	none
COc1ccc(/C=C2\CC/C(=C\c3ccc(OC)c(OC)c3)C2=O)cc1OC	none
COc1ccc(C2=NN(C(N)=S)C(c3ccco3)C2)cc1 (stereo not drawn)	none
CCN1C/C(=C/c2ccc(OC)c(O)c2)C(=O)/C(=C/c2ccc(OC)c(O)c2)C1	TNAP inh noacc 56
Cc1ccc(C)c(-n2cc(CN3CCNC(=O)CC3)c(-c3ccccc3)n2)c1	none
CN(CC(=O)Nc1ccc(N2CCOCC2)cc1)CC(=O)Nc1ccccc1C#N	TNAP inh noacc 50
CN1CCN(Cc2cn[nH]c2-c2ccc(F)cc2F)[C@@H](c2ccccc2)C1	none
CC/C(=N/Nc1cccc(C)c1)c1cnnc(SC)n1	PMI act satM6P 2.3
CCCCN1C(=O)C2(NNc3ccccc3O2)c2ccccc21 (stereo not drawn)	PMI act satM6P 2.1
COc1cc(/C=N/Nc2ccc(Cl)c(C(=O)O)c2)ccc1OC(=O)c1cccs1	PMI act satM6P 2.4
C=CCn1c(CCCOc2ccc(Cl)cc2Cl)n[nH]c1=S	none
Cc1ccc2cc3c(N)c(C(=O)N4CC(=O)Nc5ccccc54)sc3nc2c1	PMI act satM6P 2.1
Cc1ccc(-c2nc(SCC(=O)c3c(N)n(C)c(=O)n(C)c3=O)n[nH]2)cc1	TNAP inh noacc 88
CC(C)n1c(-c2ccccc2F)n[nH]c1=S	TNAP inh noacc 69
O=C(CN1C(=O)NC2(CCSC2)C1=O)N1CCN(c2ccc(F)cc2)CC1 (stereo not drawn)	PMI act satM6P 2.1
Oc1ccc(/C=N/Nc2cccc3cccnc23)c(O)c1	none
Cc1n[nH]c(=O)nc1NCC1CCCO1 (stereo not drawn)	none
CC1CC(=O)C2=C(C1)Nc1nc3ccccc3n1C2c1cccnc1 (stereo not drawn)	TNAP inh noacc 53
CCc1ccc(-c2cn3nc(C)c(C)nc3n2)cc1	PMI act satM6P 2.2
COc1ccc(C=C2C(=O)c3ccccc3C2=O)cc1O	TNAP inh hiacc 53
COc1cccc(C(=O)N2CCN(Cc3ccccc3C(F)(F)F)CC2)c1	none
Cc1nonc1N1CCN(Cc2cn[nH]c2-c2ccc(F)cc2F)CC1	TNAP inh noacc 60
Cc1ccc(NC(=O)COC(=O)/C=C/c2ccc(Br)o2)cc1S(=O)(=O)N(C)C	PMI act satM6P 2.2
O=C(Nc1ccc(F)c(Cl)c1)C1CC(=O)n2c(nc3ccccc32)N1 (stereo not drawn)	none
O=Cc1c(Cl)[nH]c(=O)n1-c1ccccc1	none
Cc1ccc(S(=O)(=O)Nc2nc3ccc(S(=O)(=O)N4CCCC4)cc3s2)cc1	none
Cc1nc2ccccc2c(=O)n1CC(=O)N1CCOCC1	none
CC[n+]1c(/C=C(/C)SC)sc2ccccc21	none
COc1ccc(-c2[nH]ncc2CN(C)C(C)c2ccncn2)c(F)c1 (stereo not drawn)	TNAP inh noacc 63
C=CCNC(=O)COC(=O)c1nc2nccc(C)n2n1	none
Cc1ccc(C)n1NC(=O)c1ccccc1O	none
c1ccc(-c2nc(CSc3n[nH]c(-c4cccs4)n3)cs2)cc1	TNAP inh noacc 60
Cc1ccc(-c2cc(C(=O)N/N=C/c3c(C)nn(-c4ccccc4)c3C)n[nH]2)s1	TNAP inh noacc 60
CC[n+]1c(/C=C(\C)SC)sc2ccccc21	PMI act satM6P 2
O=C(Nc1ccccc1)N1CCCc2ccccc21	none
CC(=O)c1ccc2noc(-c3ccc(Cl)cc3)c2c1	none
CN(C)c1nc(N)nc(CSc2n[nH]c(-c3ccccc3)n2)n1	TNAP inh noacc 68
Cc1ccc([N+](=O)[O-])cc1NC(=O)c1cccs1	none
O=C(N/N=C/c1cccc(O)c1)c1cc(-c2ccc3c(c2)OCO3)n[nH]1	TNAP inh noacc 95
Cc1[nH]c2ccccc2c1/C=N/NC(=O)c1cc(-c2cccs2)[nH]n1	TNAP inh noacc 81
S=c1[nH]nc(-c2ccco2)n1/N=C/c1ccc(Cl)c(Cl)c1	TNAP inh noacc 58
O=S(=O)(NCc1ccccc1)c1cccs1	none
Cc1nnc(N2C(=O)C(O)=C(C(=O)c3ccco3)C2c2ccc(C(C)(C)C)cc2)s1 (stereo not drawn)	none
CCS(=O)(=O)n1nc(-c2ccc(Cl)cc2)nc1SCc1ccccc1	TNAP inh noacc 62
CS/C(N)=N/N=C/c1ccc([N+](=O)[O-])cc1	PMI act satM6P 2.5
